Screening data as filed in PubChem BioAssay.
Sampled rows, rich in hits. Any-hit rate of the full collection: about 3.7%.
hERG rescue: hERG (human) protection from proarrhythmic block | activation (rescue from dofetilide block), less the hit threshold, % at 10 µM | CHO-hERG, FluxOR thallium flux, dofetilide IC70 present | Q12809 | 310,000 compounds, 0.51% hits;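 active means activation above the mean of controls blocked by dofetilide plus 5 SD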;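 further: thallium influx through hERG after potassium depolarization seen as dye fluorescence rise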
KCNK9 block: blocks the human KCNK9 two-pore domain potassium channel | Q9NPC2 | HEK293 KCNK9, FluxOR thallium flux fluorescence; hits give low values | B-score at 10 µM | 310,000 compounds, 1.2% hits | AID 488922;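 active means ratio B-score over 3 SD below the library mean, with starting fluorescence within 5 SD of its mean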;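 further: negative B-score means less thallium flux so channel inhibition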
KCNQ1 pot: potentiators or activators of human KCNQ1 potassium channel. B-score at 10 µM. 310,000 compounds, 0.35% hits. P51787. AID 2648. CHO-K1 KCNQ1, thallium flux FluxOR fluorescence; hits give high values;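 active means fluorescence ratio B-score, a plate-corrected score, at least three library SD, with initial intensity B-score within 5 SD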
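assay system = KCNQ1-transfected CHO-K1 cells | medium = assay buffer with matched DMSO | probe or stimulus = depolarizing K+/Tl+ stimulus, K2SO4 and Tl2SO4 each 12.5 mM in 5x stock | dosing = single dose | incubation = dye 90 min, compound 20 min, room temperature | detection = kinetic FluxOR fluorescence, 10 s baseline plus 110 s post-stimulus | evaluation = ratio B score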
KCNK3 block: human KCNK3 channel inhibition, primary screen. O14649. CHO-KCNK3 thallium flux, FluxOR fluorescence; hits give low values. B-score at 10 µM. 340,000 compounds, 0.84% hits;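 active means B-score under library mean minus 4 SD, starting fluorescence ratio at most library mean plus 5 SD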;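 further: more negative B-score means stronger inhibition of thallium flux through KCNK3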
Kir21 inh: inhibitors of mouse Kir2.1 inward-rectifier potassium channel; P35561; HEK293-Kir2.1, FluxOR thallium flux fluorescence; hits give low values; B-score at 10 µM; 310,000 compounds, 0.85% hits; AID 1672;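 active means fluorescence ratio B-score at or below minus 3 SD of library scores, with starting-brightness B-score within 2 SD, cut at about -4.2 in these data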;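 further: channel flux triggered by added potassium and thallium sulfate stimulus; B-score of peak minus minimum fluorescence over baseline after thallium stimulus; more negative B-score means stronger Kir2.1 block with less thallium influx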
Target sequence (P35561 whole entry, looked up): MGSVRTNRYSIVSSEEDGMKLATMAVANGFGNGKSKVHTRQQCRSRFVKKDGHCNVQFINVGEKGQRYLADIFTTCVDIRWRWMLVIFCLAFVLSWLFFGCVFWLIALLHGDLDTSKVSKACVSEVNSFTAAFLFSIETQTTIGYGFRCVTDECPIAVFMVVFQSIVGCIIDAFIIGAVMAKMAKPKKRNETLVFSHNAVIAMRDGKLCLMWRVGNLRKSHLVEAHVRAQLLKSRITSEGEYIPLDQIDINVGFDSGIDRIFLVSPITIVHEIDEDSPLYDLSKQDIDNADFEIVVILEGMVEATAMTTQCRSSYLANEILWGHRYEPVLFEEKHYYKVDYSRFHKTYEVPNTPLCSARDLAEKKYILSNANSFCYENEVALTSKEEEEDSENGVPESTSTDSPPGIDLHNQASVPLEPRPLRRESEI
KCNQ1 inh: blocks the human KCNQ1 potassium channel. 310,000 compounds, 1.3% hits. B-score at 10 µM. CHO-K1 KCNQ1, FluxOR thallium flux fluorescence; hits give high values. P51787;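 active means compounds whose thallium flux B-score, printed positive for inhibition, exceeds three library SD while starting fluorescence stays within three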;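 further: channel opened by potassium depolarization with thallium stimulus after 20 min compound exposure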
Each line names hits and unclear results; the compound was inactive in the other large screens.

O=C(COC(=O)CNC(=O)c1ccc(Cl)cc1Cl)NC(=O)NCc1ccccc1	none
CCCCc1cc(=O)oc2c(C)c(OCC(=O)N3CCC(C(=O)O)(c4ccccc4)CC3)ccc12	none
Cc1ccc(-c2nc3ccccc3c(=O)n2O)cc1	hERG rescue 7.7
CCOC(=O)CN(Cc1ccccc1)C(=O)OC(C)(C)C	none (no result: KCNK3 block)
C/C(=N\N=C(N)N)c1cc(Cl)ccc1Cl	Kir21 inh -5.75
Cc1ccc(OC(=O)c2cccc(C(=O)Oc3ccc(C)cn3)n2)nc1	none (no result: KCNK3 block)
CN(CCOc1ccccc1)CC(=O)Nc1cc([N+](=O)[O-])ccc1Cl	Kir21 inh -4.7
CCOC(=O)c1c(C)oc2c1c(C(c1cccnc1)N1CCCCC1)c(O)c1ccccc12 (centres undefined)	KCNQ1 inh 6
CS(=O)(=O)c1ccc(C(=O)Nc2ccc(N3CCOCC3)cc2)c(Cl)c1	none
CCOC(=O)c1ccc(NC(=O)C(=O)NCC2(c3ccc(OC)cc3)CCOCC2)cc1	none
CC1=C(C(=O)OCc2ccccc2)C(c2ccc3c(c2)OCO3)NC(=O)N1CCCC(=O)O (centres undefined)	none
CC(OC(=O)/C(C#N)=C/c1ccc(N(C)C)cc1)C(=O)N(C)c1ccccc1 (centres undefined)	KCNQ1 inh 8
CSCCC(NC(=O)C12CC3CC(CC(C3)C1)C2)C(=O)OCC(=O)c1ccc(C)cc1 (centres undefined)	none
CNCCCCOc1ccc(C(C)(C)C)cc1Cl	Kir21 inh -4.87
COc1ccccc1/C=N/N1C(=O)c2cccc3cccc(c23)C1=O	hERG rescue 7.2
CCOC(=O)N1CCC(N2Cc3cccc(C(=O)Nc4ccc(N(CC)CC)cc4C)c3C2=O)CC1	none
FC(F)C(F)(F)C(F)(F)C(F)(F)c1cc(-c2ccccc2)n[nH]1	KCNK9 block -7.8
CCN(CC)CCNC(=O)c1ccc(NC(=O)c2c(C)nn(-c3ccc(F)cc3)c2Cl)cc1	none
O=C(/C=C/c1cccc(Br)c1)c1ccc2c(c1)OCO2	KCNK9 block -7.8
Cc1ccc(Cl)cc1NC(=O)CN1CCOCC1	none
Cc1cccc(NC(=O)CSc2nnc(-c3ccc(S(=O)(=O)N4CCOCC4)cc3)n2C)c1	none
CN(C)C(C)(C)C#CCC(c1ccccc1)c1ccccc1	Kir21 inh -5.04
COc1cccc(-c2ccc(NC(=O)C3CCCN(CCCn4nc(C)cc4C)C3)cc2)c1 (centres undefined)	none
O=C1C(Cl)=C(Nc2ccccc2)C(=O)c2ccccc21	none
COc1ccc(CC(=O)N(C)CC(=O)Nc2cccc(F)c2)cc1S(=O)(=O)N1CCOCC1	none
O=C(CSc1ccc(-c2ccncc2)nn1)N1CCCCC1	none
COc1ccc(C(=O)N2CCCC(Nc3ccc(C)c(C)c3)C2)cc1F (centres undefined)	none
COc1cc(OC)cc(C(=O)N[C@H](C(=O)OCC(=O)N2CCN(S(=O)(=O)c3ccc(C)cc3)CC2)C(C)C)c1	none (no result: hERG rescue, KCNK9 block, KCNQ1 pot, Kir21 inh, KCNQ1 inh)
COc1cccc(CC2(CO)CCCN(Cc3cc4ccccc4[nH]3)C2)c1 (centres undefined)	Kir21 inh -4.24
CC(C)N1CCc2c(sc(NC(=O)c3cc4cc([N+](=O)[O-])ccc4s3)c2C(N)=O)C1	KCNQ1 inh 6
O=C(CCNC(=O)c1ccccc1Cl)Nc1nccs1	none
O=S(=O)(c1ccc(Cl)nc1)N1CCN(Cc2ccc3c(c2)OCO3)CC1	none
Cc1ccc(-n2c(-c3cc(-c4ccco4)[nH]n3)n[nH]c2=S)c(Br)c1	KCNQ1 inh 6
CSc1ccccc1NC(=S)N/N=C/c1cccn1Cc1cccc(C)c1	KCNK9 block -6.6
C#C[C@]1(O)CC[C@H]2[C@@H]3CCc4cc(O)ccc4[C@H]3CC[C@@]21C	KCNQ1 pot 9
CC(C)c1ccc(NC(=O)/C(C#N)=C/c2ccncc2)cc1	KCNQ1 pot 8
CCOC(=O)C1=C(CC)Nc2ccccc2N=C1NC(=O)CCNC(C)=O	none
COc1ccc([C@@H]2CC=C(C(=O)O)[C@H](c3ccc(C)cc3)N2S(=O)(=O)c2ccccc2C)cc1	none (no result: hERG rescue, KCNK9 block, KCNQ1 pot, Kir21 inh, KCNQ1 inh)
Cc1onc(-c2c(Cl)cccc2Cl)c1C(N)=O	none
N#Cc1ccc(CSc2nnc(-c3ccccc3)n2Cc2ccco2)cc1	none
COC(=O)c1ccc(COc2ccccc2OC)o1	none
O=C(CSc1nc2ccccc2s1)N1c2ccccc2Sc2ccc(Cl)cc21	none
Cc1noc(/C=C/N(C)C)c1S(=O)(=O)N1CCCC(C(=O)Nc2ccc(F)cc2F)C1 (centres undefined)	none
C#CCN1C=CC(=O)[C@@H](OC(=O)Nc2ccc(Cl)cc2)[C@H]1c1ccccc1Br	none (no result: hERG rescue, KCNK9 block, KCNQ1 pot, Kir21 inh, KCNQ1 inh)
CC(C)(C)OC(=O)NCCc1nnc(SCc2ccccc2Cl)o1	Kir21 inh -5.5
COc1ccc(-c2nsc3c(N4CCCCC4)ncnc23)cc1	hERG rescue 8.0
CCC(c1nnnn1Cc1ccco1)N(CCc1ccccc1)Cc1cc2cc(C)ccc2[nH]c1=O (centres undefined)	none
O=C(Cn1c(COc2ccccc2)nc2ccccc21)Nc1cccc(Cl)c1	hERG rescue 6.2
CC(=O)CSc1ncnc2sc3c(c12)CCC(C)C3 (centres undefined)	hERG rescue 50, KCNQ1 pot 33
COc1c(CC=C(C)C)cc(C2CC(=O)c3c(O)cc(O)cc3O2)cc1CC=C(C)C (centres undefined)	KCNQ1 inh 8
OC(CNC1CCCc2ccccc21)COc1ccc2ccccc2c1 (centres undefined)	Kir21 inh -10
CCCCn1nnc(NC(=O)c2ccc(-c3cccc([N+](=O)[O-])c3)o2)n1	hERG rescue 22 (no result: KCNK3 block)
COc1ccccc1Nc1nc(-c2sc(NC(=O)c3cccc(Cl)c3)nc2C)cs1	none (no result: KCNK3 block)
C=CCNCCCOc1ccc(C(C)(C)c2ccccc2)cc1	Kir21 inh -8.6
Cc1c(-c2cc[n+]([O-])cc2)oc2ccc(Br)cc2c1=O	hERG rescue 4.9 (no result: KCNK3 block)
Clc1ccc2c(c1)-c1nnc(Br)n1-c1ccccc1S2	Kir21 inh -7.16
OCC[C@@H]1NCc2cc(CO)cc(-c3ccccc3)c21	KCNK3 block -9.9 (no result: hERG rescue, KCNK9 block, KCNQ1 pot, Kir21 inh, KCNQ1 inh)
Cc1cccc(C(=O)NC(=S)NNC(=O)COc2ccc(Cl)cc2)c1	KCNQ1 pot 59
O=C(Nc1ccc(OC(F)(F)F)cc1)Nc1cccc([N+](=O)[O-])c1	KCNQ1 inh 7
COc1ccc(C(=O)N/C(=C\c2cccc3ccccc23)C(=O)N2CCN(C)CC2)cc1OC	hERG rescue 9.7
O=C(CN1CCOCC1)NNc1nc(-c2ccccc2)c2cc(Br)ccc2n1	KCNQ1 inh 7
CN(C)CCCN(C(=O)c1cc(-c2cccs2)nc2ccccc12)c1nc2c(F)cccc2s1	KCNQ1 inh 6
Cc1ccc(NC(=O)Cc2ccc(-c3ccccc3)cc2)nc1	none
COc1ccc(C(=O)Nn2c(SCC(=O)N3CCC(C)CC3)nc3ccccc3c2=O)cc1	none
